Sampled rows, rich in hits. Any-hit rate of the full collection: about 2.9%.
M1 PAM parental: nonselective calcium activators in parental CHO-K1 cells, primary screen, counter-screen for M1 PAM project, cell-based, Fluo-8 calcium fluorescence, full deck, 1536-well. ATP EC20; 0% at ATP EC20, 100% at ATP max. activation, % at 3 µM. 360,000 tested, 0.02% active. AID 602247, 2012;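 active means activation above the run cutoff, the mean activation of all test compounds plus 3 SD, cut at about 40% in these data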;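 further: peak over basal fluorescence ratio in a 140 s read after ATP addition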
CHO-K1 Ca ag: counter-screen for M1 agonists: effect in parental CHO-K1 cells | Fluo-8 calcium fluorescence; scaled to maximal ATP response, vehicle zero | activation, % at 3 µM | 360,000 tested, 0.48% active; in the data active means activation above about 15%;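 further: untransfected CHO-K1 host cells lacking M1 receptor as counterscreen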
CHO-K1 Ca antag: counter-screen for M1 antagonists: effect in parental CHO-K1 cells | ATP-induced calcium, Fluo-8 fluorescence | inhibition, % at 3 µM | 360,000 tested, 0.6% active;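 active means inhibition above a per-plate cutoff, the plate's mean sample inhibition plus 3 SD, cut at about 24% in these data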
OX1R antag-1: OX1R (HCRTR1) antagonists, primary screen, fluorescence, CHO/OX1R cells, Fluo-8 calcium, orexin A. Orexin/Hypocretin receptor type 1 (Homo sapiens), O43613. Fluo-8 calcium fluorescence. inhibition, % at 5 µM. 330,000 tested, 0.43% active. AID 434989, 2010;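 active means inhibition above its plate's threshold, mean inhibition of all tested compounds on the plate plus 3 SD, cut at about 37% in these data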
Target sequence (O43613 whole entry, looked up): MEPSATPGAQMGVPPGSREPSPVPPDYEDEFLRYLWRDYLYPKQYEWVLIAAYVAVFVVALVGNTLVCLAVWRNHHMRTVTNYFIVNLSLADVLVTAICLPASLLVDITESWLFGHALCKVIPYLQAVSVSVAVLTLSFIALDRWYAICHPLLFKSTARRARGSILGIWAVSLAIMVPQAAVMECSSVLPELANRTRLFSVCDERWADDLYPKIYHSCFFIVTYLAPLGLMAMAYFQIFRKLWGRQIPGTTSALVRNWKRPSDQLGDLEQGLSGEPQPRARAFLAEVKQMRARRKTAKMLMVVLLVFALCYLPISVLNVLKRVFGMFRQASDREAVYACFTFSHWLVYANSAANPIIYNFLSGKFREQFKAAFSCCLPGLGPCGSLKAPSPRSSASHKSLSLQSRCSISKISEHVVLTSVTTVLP
CHO parental Ca: ATP-evoked calcium signal inhibitors, parental CHO, primary screen, counter-screen for OX1R antagonist project, cell-based, fluorescence, Fluo-8 calcium dye. parental CHO-K1, ATP-induced calcium, Fluo-8 fluorescence. 330,000 tested, 0.63% active. inhibition, % at 5.6 µM;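 active means inhibition above that plate's mean sample inhibition plus 3 SD, cut at about 26% in these data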
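Material: Parental CHO cells | Reagent: ATP | Compound dosing: Single nominal dose of 5.6 µM per compound | Detection: Intracellular calcium via Fluo-8 no-wash fluorescent dye | Read-out: % inhibition of ATP-induced calcium mobilization | Benchmarks: Low control ATP plus DMSO, high control DMSO only | Replicates: Singlicate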
OX1R antag-2: antagonists of human orexin 1 receptor (OX1R); OX1R-expressing cells, FRET antagonist read-out; Orexin/Hypocretin receptor type 1 (Homo sapiens), O43613; inhibition, % at 6.6 µM; 330,000 tested, 1.8% active; in the data active means inhibition mostly above about 38%, no sharp cut-off; inactive means mostly below about 40%
Hits are given with their value; – = inactive; · = not tested or not shown.

SMILES | M1 PAM parental | CHO-K1 Ca ag | CHO-K1 Ca antag | OX1R antag-1 | CHO parental Ca | OX1R antag-2
CC1(c2ccc3c(c2)OCCO3)NC(=O)N(CC(=O)Nc2ccccc2F)C1=O (centres undefined) | – | – | 30 | · | · | ·
O=C(O)c1ccccc1-c1ccc(/C=C/c2cc(C(F)(F)F)[nH]c(=O)n2)o1 | – | 26 | – | · | · | ·
COc1ccc(N2CCN(Cc3nc4c(c(=O)n(C)c(=O)n4C)n3CCc3ccccc3)CC2)cc1 | – | – | 27 | – | – | –
CN(C(=O)CN1C(=O)S/C(=C\c2ccc(F)cc2)C1=O)C1CCS(=O)(=O)C1 (centres undefined) | – | – | – | – | – | –
COc1ccc(COc2ccccc2C(=O)NCc2ccccc2)cc1F | – | – | – | – | 34 | –
CCOc1cc(N2CCOCC2)c(OCC)cc1NC(=O)c1cc(S(=O)(=O)N2CCOCC2)ccc1C | – | – | – | – | – | –
O=C(Nc1c(Cl)ccc2nsnc12)c1ccc([N+](=O)[O-])o1 | – | – | – | – | – | 57
CCOc1ccccc1N(CC(=O)Nc1c(C)n(C)n(-c2ccccc2)c1=O)S(=O)(=O)c1ccccc1 | – | – | – | – | – | 57
Cc1cc(SCC(=O)N2CCC(c3noc4ccc(F)cc34)CC2)nc2ccccc12 | – | – | – | – | – | 49
CCc1cc2ccc(C)cc2nc1SCC(=O)NNC(=O)c1ccco1 | – | – | – | – | – | –
O=C(CCCC(=O)c1ccccc1)Nc1ccc(O)cc1 | – | – | – | – | – | –
C=CCc1ccc(OCC(O)CO)c(OC)c1 (centres undefined) | – | – | – | – | – | –
O=C(NCc1ccccc1)c1ccc(-c2ccccc2F)o1 | – | – | – | – | – | 59
CCOc1cccc(=O)c2c(C)n(Cc3ccco3)c(C)c12 | – | – | – | – | – | –
Nc1c(CNCc2nnn(Cc3ccccc3)c2N)nnn1Cc1ccccc1 | – | – | – | · | · | ·
CSc1ccc(Cl)c(C(=O)N(C)CC(=O)Nc2ccc(N3CCOCC3)cc2)c1 | – | – | – | – | – | –
CCN(CC)CCNC(=O)c1ccc(NC(=O)c2cc(S(=O)(=O)N3CCCCC3)ccc2N2CCOCC2)cc1 | – | – | – | · | · | ·
CC1CN(CCN2CC(C)N(C=O)CC2C)C(C)CN1C=O (centres undefined) | – | – | – | · | · | ·
O=C(CSc1n[nH]c(=O)n1C1CC1)Nc1ccc(Cl)cc1Cl | – | – | – | – | – | –
CC1(C)C(=O)Nc2ccccc2N1C(=O)COC(=O)c1ccc(NC(N)=O)cc1 | – | – | – | · | · | ·
Cc1ccccc1NC(=O)CSc1nnc2ccc(-c3cccnc3)nn12 | – | – | – | – | – | 54
O=C(Nc1cccc(F)c1)C1CCN(c2nnnn2-c2ccccc2)CC1 | – | – | 28 | – | – | –
O=C(NC1CCCC1)c1ccc2c(c1)S(=O)(=O)c1ccccc1C2=O | – | – | – | – | – | 65
C=CCc1cccc(/C=N/NC(=O)C(=O)Nc2ccc(C)cc2)c1O | – | – | – | – | – | 49
COc1ccc(CCn2nnnc2CN2CCN(C(=O)c3ccco3)CC2)cc1OC | – | – | 24.1 | – | – | –
SMILES | M1 PAM parental | CHO-K1 Ca ag | CHO-K1 Ca antag | OX1R antag-1 | CHO parental Ca | OX1R antag-2
Clc1ccc2c(N/N=C/c3ccc(Br)cc3)ccnc2c1 | – | – | – | – | 49 | –
Cc1c(C(=O)Nc2ccncc2)oc2ccccc12 | – | – | – | – | – | –
CNC(=S)N1CCN(c2ccc(Cl)c(Cl)c2)CC1 | – | 17 | – | – | – | –
COCCCN(C(=O)Cc1csc(-c2cccc(Cl)c2)n1)c1c(N)n(Cc2ccccc2)c(=O)[nH]c1=O | – | – | – | – | – | –
CC1(C(=O)Nc2ccc3c(c2)OCO3)CCN1Cc1csc2ccccc12 (centres undefined) | 40 | – | – | · | · | ·
CN(C)CCN(C)C1CN(Cc2ccc(F)cc2)S(=O)(=O)C1 (centres undefined) | – | – | – | · | · | ·
CNc1nc(Oc2ccccc2C(=O)OC)nc(SC)n1 | – | – | 30 | – | – | –
CCOC(=O)C1CCN(CC(O)COc2ccc(S(=O)(=O)N3CCCC3)cc2[N+](=O)[O-])CC1 (centres undefined) | – | – | – | · | · | ·
CCCn1c(=O)c(C(=O)NCCc2ccc(OC)cc2)c(O)c2ccccc21 | – | – | – | · | · | ·
NS(=O)(=O)c1ccc(CCNC(=O)CN2C(=O)NC(c3ccccc3)(c3ccccc3)C2=O)cc1 | – | – | – | – | – | –
O=C(c1cc2ccc([N+](=O)[O-])cc2oc1=O)N1CCOCC1 | – | – | – | – | – | 57
Cc1nc2ccc(C(=O)Nc3ccc(N(C)C)cc3)cc2s1 | – | – | – | – | – | 61
CCc1nc2ccc(C(=O)Nc3cccc(NS(C)(=O)=O)c3)cn2c1N(CC)Cc1cccc(Br)c1 | – | – | – | · | · | ·
CC(=O)NC(CC(C)C)C(=O)O (centres undefined) | – | – | – | · | · | ·
Cc1cccn2c(=O)c3cc(C(=O)NC4CCCC4)n(C)c3nc12 | – | – | – | – | – | –
COc1ccc(-c2noc(C3CCCN(S(=O)(=O)c4ccc(C)c(Cl)c4)C3)n2)cc1OC (centres undefined) | – | – | – | – | – | –
OC1CCC(Nc2ccn3nc(-c4cccc(OCc5ccccc5)c4)cc3n2)CC1 (centres undefined) | – | – | 29 | · | · | ·
Cc1cc(C(=O)COc2ccc(Cl)cc2Br)c(C)n1C | – | – | – | – | 26 | –
CCOC(=O)c1sc2nc(OCc3cccnc3)cc(C)c2c1N | – | – | – | · | · | ·
O=C(CCCC(=O)NNC(=O)Nc1ccccc1)NNC(=O)Nc1ccccc1 | – | – | 28 | – | – | –
CCOC(=O)c1c(NC(=S)Nc2ccccc2)sc(C)c1C | – | – | – | – | – | 38
N#CCc1c(C#N)c(N)nc(N2CCOCC2)c1C#N | – | – | – | – | – | –
Cc1ccc(Sc2ccc(S(=O)(=O)Nc3ccc(C(=O)O)cc3)cc2)cc1C | – | – | – | – | 48 | –
CCOc1ccc(C(=O)N/N=C/c2c(C)[nH]c(=O)[nH]c2=O)cc1 | · | · | · | – | – | –

High-throughput results from PubChem.
